# E-sel inducer: induces E-selectin expression in human endothelial cells; 260,000 tested, 0.37% active; AID 686992; P16581; HUVEC E-selectin immunofluorescence imaging; normalized: neutral wells 0, TNF-alpha wells 100; activation, % at 7.58 µM;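 active means mean E-selectin-positive cell signal at least 10% of the positive control, reached in at least 60% of replicates, without over 20% cell loss; inconclusive means no rule given, readout overlaps actives, possibly toxicity-flagged; inactive means the rest, including those meeting only one limit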
# Target sequence (P16581 whole entry, looked up): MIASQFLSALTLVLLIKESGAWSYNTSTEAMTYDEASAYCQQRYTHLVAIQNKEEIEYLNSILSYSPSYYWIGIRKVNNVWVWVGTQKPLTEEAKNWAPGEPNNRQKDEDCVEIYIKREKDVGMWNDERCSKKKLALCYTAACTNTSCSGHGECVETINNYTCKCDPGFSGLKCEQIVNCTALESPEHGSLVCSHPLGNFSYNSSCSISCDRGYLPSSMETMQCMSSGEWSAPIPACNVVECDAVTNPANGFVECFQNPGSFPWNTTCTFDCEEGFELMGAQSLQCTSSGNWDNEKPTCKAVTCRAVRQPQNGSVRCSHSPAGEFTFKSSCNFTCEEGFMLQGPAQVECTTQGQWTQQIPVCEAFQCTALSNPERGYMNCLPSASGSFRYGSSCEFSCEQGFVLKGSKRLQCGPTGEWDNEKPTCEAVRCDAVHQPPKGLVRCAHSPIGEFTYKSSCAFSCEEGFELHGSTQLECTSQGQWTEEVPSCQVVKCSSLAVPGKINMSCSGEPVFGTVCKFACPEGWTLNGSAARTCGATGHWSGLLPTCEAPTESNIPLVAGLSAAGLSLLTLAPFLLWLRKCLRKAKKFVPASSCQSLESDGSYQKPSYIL
#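 material = human umbilical vein endothelial cells (HUVEC), E-selectin induction | quantity = 3,000 cells/well | medium = EGM-2 growth medium on 0.1% gelatin-coated wells | technique = immunofluorescence imaging | read-out basis = % PE-positive cells | control set = TNF-alpha positive control, DMSO neutral control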
# DENV2 CPE rescue: DENV2-induced cell death inhibition; DENV2-infected cells, cytopathic effect rescue, plate reader; CPE inhibition, % at 9.99 µM; 350,000 tested, 1.7% active; in the data active means CPE inhibition above about 20%, passing the limit was not always enough; inconclusive means no clear call, values can overlap the other calls; tested in BHK-21 cells
# C2C12 statin: protects C2C12 myotubes from simvastatin toxicity; ATP luminescence, 48 h; scaled: DMSO 0, geranylgeraniol control 100; rescue of ATP level, % at 7.49 µM; 330,000 tested, 0.78% active;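 active means mean ATP rescue above about 67%, or every replicate alone reaching that limit, limit read from the data, passing the limit was not always enough; inconclusive means no clear call, values can overlap the other calls; inactive means mean under the limit and some replicate under it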;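 further: myotubes were challenged with 10 µM simvastatin during compound exposure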
# A number is an active result; - = inactive; ? = inconclusive; . = no result given; ! = a repeat was not active. Sampled rows, rich in hits. Any-hit rate of the full collection: about 2.2%.
SMILES,E-sel inducer,DENV2 CPE rescue,C2C12 statin
CC(C)NC(=O)N(C)C[C@@H]1OCCCC[C@@H](C)Oc2ccc(NC(=O)Nc3ccccc3)cc2C(=O)N([C@@H](C)CO)C[C@@H]1C,.,-,.
CCNC(=O)C[C@H]1CC[C@@H]2[C@H](COC[C@@H](O)CN2C(=O)c2ccccn2)O1,-,-,-
C[C@H](CO)N1C[C@H](C)[C@H](CN(C)C(=O)Nc2cccc3ccccc23)Oc2c(NC(=O)c3cnccn3)cccc2C1=O,-,-,-
O=C(Nc1ccccc1)C1=C[C@H](C2CC2)C[C@H](OCCCCO)O1,-,24!,-
C[C@H](CO)N1C[C@H](C)[C@@H](CN(C)Cc2ccc(C(F)(F)F)cc2)Oc2ccc(NC(=O)C3CCCCC3)cc2CC1=O,-,42.0,70.9
CN(C)C(=O)C[C@H]1C=C[C@H](NC(=O)C2CC2)[C@H](CO)O1,-,-,-
COc1cc2oc3ccccc3c2cc1N(CC(=O)N1CCCCC1)S(=O)(=O)c1ccc(C)cc1,.,.,106
C[C@H](CO)N1C[C@H](C)[C@H](CN(C)Cc2ccc(Oc3ccccc3)cc2)Oc2ccc(NC(=O)CCC(F)(F)F)cc2C1=O,-,?,.
CCC(=O)N1C[C@@H]2[C@H](c3ccccc31)[C@H](CO)N2C(=O)CC,-,-,-
COc1cccc(C(=O)N2C(C(C)C)COc3cc(Br)ccc3S2(=O)=O)c1 (centres undefined),.,-,-
COc1ccc(-c2csc(C(C)(O)c3ccccc3)n2)cc1OC (centres undefined),-,-,112
CO[C@H]1CN(C)C(=O)c2cc(NC(=O)c3ccccc3F)ccc2OC[C@H](C)N(CC2CC2)C[C@@H]1C,-,-,-
COc1ccc(OC)c2cc3ccccc3cc12,-,-,-
CCC(=O)Nc1ccc2c(c1)C(=O)N(C)[C@H]1CC[C@H](CC(=O)NC3CCCC3)O[C@H]1CO2,-,-,-
CCOC(=O)[C@H](Cc1c[nH]c2ccccc12)NC(=O)CN=[N+]=[N-],.,-,.
CCOC(=O)CC[C@H](NC(=O)Cn1cnc2c(OCc3ccccc3)ncnc21)C(=O)OCC,-,27,-
COc1ccc(-c2ccc3c(c2)O[C@@H](CN(C)CC2CC2)[C@@H](C)CN([C@H](C)CO)S3(=O)=O)cc1,-,.,-
Cc1noc(C)c1S(=O)(=O)N(C)C[C@@H]1OCCCC[C@H](C)Oc2ccc(NC(=O)NC(C)C)cc2C(=O)N([C@H](C)CO)C[C@H]1C,.,86,.
CNC[C@@H]1Oc2c(NC(=O)c3ccncc3)cccc2C(=O)N([C@H](C)CO)C[C@H]1C,-,-,-
CO[C@@H]1CN(C)C(=O)c2ccc(NC(=O)Nc3ccccc3F)cc2OC[C@@H](C)N(Cc2ccccc2F)C[C@H]1C,-,-,-
CCNC(=O)C[C@H]1CC[C@@H](NC(=O)C2CC2)[C@@H](CO)O1,-,-,-
O=C(NCc1ccccc1Cl)[C@H]1CCCN1C(=O)[C@H]1CCCN1,-,-,.
C[C@H]1CN([C@@H](C)CO)C(=O)c2cc(NC(=O)c3ccncc3)ccc2O[C@@H]1CN(C)C(=O)NC1CCCCC1,.,-,-
CCOC(=O)c1cnc(SC)nc1Oc1cccc(NS(=O)(=O)c2ccc(C)cc2)c1,.,.,90
C=CCCCCCCCCc1nc(=S)[nH][nH]1,.,.,148
SMILES,E-sel inducer,DENV2 CPE rescue,C2C12 statin
COC(=O)c1c(-c2ccc(N(C)C)cc2)sc2ccc(OC)cc12,-,.,-
CN1c2ccc(Br)cc2[C@H]2[C@H](CCN2C(=O)C2CCCCC2)[C@@H]1CO,-,-,-
O=C(Nc1ccc(-c2ccccc2)cc1)[C@@H]1[C@@H](CO)[C@@H]2Cn3c(cccc3=O)[C@@H]2N1CC1CCCCC1,-,-,-
CN(C[C@H]1N[C@@H](CO)[C@H]1c1ccc(-c2cccc(F)c2)cc1)C(=O)C1CCC1,-,-,-
CCOC(=O)C1(C)CCCN1C(=O)c1cccc(OC)c1 (centres undefined),-,-,-
COc1ccc(CN(C)C[C@H]2OCCCC[C@H](C)Oc3ccc(NS(=O)(=O)c4cn(C)cn4)cc3C(=O)N([C@@H](C)CO)C[C@H]2C)cc1,-,-,.
CCC(=O)N1[C@@H]2c3ccc(-c4ccccc4F)c(=O)n3C[C@H]1[C@H](CO)[C@H]2C(=O)NC1CCC1,-,-,-
COc1ccc(CN(C)C[C@H]2OCCCC[C@@H](C)Oc3ccc(NC(=O)NC(C)C)cc3C(=O)N([C@H](C)CO)C[C@H]2C)cc1,-,85.5,-
Cc1ccc(CN2C(=O)CCC2(C)c2nnnn2-c2c(C)cccc2C)cc1 (centres undefined),-,-,.
O=C(NCCN1CCOCC1)[C@@]1(CCS(=O)(=O)c2ccccc2)N=C(c2ccc(OCCCO)cc2)O[C@H]1c1ccccc1,.,-,.
C[C@H](CO)N1C[C@H](C)[C@@H](CN(C)Cc2ccccc2)Oc2ccc(NC(=O)C3CCCCC3)cc2CC1=O,-,37.7,-
Cc1ccc(-c2ccc3c(c2)O[C@@H](CN(C)C(=O)Nc2ccc(F)cc2)[C@@H](C)CN([C@H](C)CO)S3(=O)=O)cc1,-,-,-
CCC1(C)C2(C#N)C(N)=NC(OC)(OC)C12C#N (centres undefined),.,.,72.2
CCS(=O)(=O)N1CC2(C1)[C@@H](c1ccccc1)[C@@H](CO)N2C(=O)C1CCCC1,-,-,.
C[C@H]1CN([C@@H](C)CO)C(=O)c2cc(C#Cc3ccncc3)cnc2O[C@H]1CN(C)CC1CCCC1,-,-,.
O=C(Cc1cccnc1)N1CC2(C1)[C@H](c1ccccc1)[C@@H](CO)N2C(=O)C1CC1,-,21.4,.
O=C(CCN1CCCCC1)N[C@@H]1CC[C@H](CCNS(=O)(=O)c2ccc(F)cc2)O[C@@H]1CO,-,-,-
C[C@H](CO)N1C[C@H](C)[C@@H](CN(C)Cc2cccnc2)Oc2cc(Br)ccc2S1(=O)=O,-,45!,-
CN1CCN(c2oc(-c3ccco3)nc2S(=O)(=O)c2ccccc2)CC1,.,.,-
C[C@@H]1CCCCO[C@@H](CN(C)S(=O)(=O)c2ccc(F)cc2)[C@H](C)CN([C@H](C)CO)C(=O)c2cc(NS(C)(=O)=O)ccc2O1,-,-,-

# Screens as filed in PubChem.
